Results pooled from the literature.
Compare with care: the assays were run in different laboratories.
Target: Serine/threonine-protein kinase 10 (STK10, Homo sapiens, UniProt O94804)

Structure (SMILES)	test	system	setting	endpoint	result
Cc1noc([C@H]2C[C@@H](c3ccc(C(F)(F)F)cc3)CN(C(=O)N3CCS(=O)(=O)C3)C2)n1	cell-free assay, competition with immobilised ligand	–	1 µM	remaining binding	100%
CNC(=O)c1cc(Oc2ccc(NC(=O)Nc3ccc(Cl)c(C(F)(F)F)c3)cc2)ccn1	enzyme activity, inhibitor	–	0.3 µM	inhibition	43%
COc1cc2c(N3CCN(C(=O)Nc4ccc(OC(C)C)cc4)CC3)ncnc2cc1OCCCN1CCCCC1	cell-free assay	–	0.5 µM	remaining signal	95%
CC(C)c1ccc(NC(=O)c2cccs2)c(-c2nc3ccccc3[nH]c2=O)c1	enzyme activity, inhibitor	–	1 µM	activity vs control	103%
CN([C@@H]1CCc2c(CC(=O)O)c3ccccc3n2C1)S(=O)(=O)c1ccc(F)cc1	cell-free assay, competition with immobilised ligand	–	1 µM	remaining binding	100%
CN1CC(Oc2cnc(C#N)cc2-c2ccn3nc(NC(=O)C4CC4)cc3c2)C1	enzyme activity, inhibitor	–	1 µM	inhibition	30%
N#CCCc1ccc2c(c1)-c1[nH]c3ccc([N+](=O)[O-])cc3c1CC(=O)N2	cell-free assay	–	0.5 µM	remaining signal	74.1%
O=C(Nc1cnn(-c2csc(C(=O)NC3COC3)c2)c1)Nc1c(F)cccc1Cl	enzyme activity, inhibitor	–	5 µM	remaining activity	89%
NS(=O)(=O)c1cc(NC(=O)Cc2ccccc2)ccc1Oc1cccc(Cl)c1	cell-free assay, competition with immobilised ligand	–	1 µM	remaining binding	65%
O=C1Nc2ccc(Cl)cc2C1=Cc1cc(Cl)c(O)c(Cl)c1	cell-free assay	–	0.5 µM	remaining signal	77.1%
O=C(Nc1cnn(-c2csc(C(=O)NC3COC3)c2)c1)Nc1ccccc1Cl	enzyme activity, inhibitor	–	5 µM	remaining activity	87.9%
O=C1NC(=O)c2cc(Nc3ccc(F)cc3)c(Nc3ccc(F)cc3)cc21	cell-free assay	–	0.5 µM	remaining signal	79.2%
COc1cc2nccc(Oc3ccc(NC(=O)Nc4ccc(F)cc4F)c(F)c3)c2cc1OC	thermal stability, DSF	–	10 µM	ΔTm	> 10 °C
CNC(=O)c1cc2c(Oc3ccc(NC(=O)C4(C(=O)Nc5ccc(F)cc5)CC4)cc3)ccnc2cc1OC	enzyme activity, inhibitor, radiometric	–	1 µM	inhibition	75%
Cc1c[nH]c2nccc(Oc3c(F)cc(Nc4cc(Cl)nc(N)n4)cc3F)c12	cell-free assay, competition with immobilised ligand	–	0.1 µM	remaining binding	100%
CCN(CC)CCNC(=O)c1c(C)[nH]c(/C=C2\C(=O)Nc3ccc(F)cc32)c1C	enzyme activity, inhibitor	–	10 µM	inhibition	83%
Cc1ccc(C(=O)Nc2ccc(CN3CCN(C)CC3)c(C(F)(F)F)c2)cc1C#Cc1cnc2cccnn12	enzyme activity, inhibitor	–	23.5 nM	remaining activity	0.05%
CNCc1ccccc1-c1csc([C@H](C)Nc2nc(C)nc3cc(OC)c(OC)cc23)c1	cell-free assay, competition with immobilised ligand	–	1 µM	remaining binding	100%
CCN1CCN(Cc2ccc(NC(=O)c3ccc(C)c(Oc4ccnc5[nH]ccc45)c3)cc2C(F)(F)F)CC1	target engagement in cells, inhibitor, chemoproteomics	A-375	0.5 µM	inhibition	-177%
O=S(=O)(NC1CCC(c2cc(F)ccc2F)(S(=O)(=O)c2ccc(Cl)cc2)CC1)C(F)(F)F (centres unmarked)	cell-free assay, competition with immobilised ligand	–	1 µM	remaining binding	100%
Cc1cnn2ncc(-c3ccnc(N(C)C)n3)c2c1	binding	–	1 µM	remaining binding	100%
CCN1CCN(Cc2ccc(NC(=O)c3ccc(C)c(/C=C/c4cnc5[nH]ccc5c4OC)c3)cc2C(F)(F)F)CC1	target engagement in cells, inhibitor, chemoproteomics	A-375	50 nM	inhibition	-39.1%
O=C(O)[C@H]1[C@H](Cn2nnc3ccccc3c2=O)CC[C@@H]1C(=O)c1ccc(OCCC2CCOCC2)cc1	cell-free assay, competition with immobilised ligand	–	1 µM	remaining binding	100%
